This is an account of results in ChEMBL document CHEMBL4152379, “Discovery of Pyrrolidine Sulfonamides as Selective and Orally Bioavailable Antagonists of Transient Receptor Potential Vanilloid-4 (TRPV4)” (J Med Chem, 2018).

In brackets after ≈: the same amount, converted by molar mass.

Series [1] deals with Transient receptor potential cation channel subfamily V member 4 (Homo sapiens, UniProt Q9HBA0). The series is described as follows: Antagonist activity at human TRPV4 expressed in BHK/AC9 or HEK MSR2 cells assessed as inhibition of GSK634775-induced Ca2+ flux pre-incubated for 10 mins before agonist addition by FLIPR assay. On the technique in general: Calcium flux is commonly read through the fluorescence of an indicator in the cells.
Sequence of Transient receptor potential cation channel subfamily V member 4 (Q9HBA0 whole entry): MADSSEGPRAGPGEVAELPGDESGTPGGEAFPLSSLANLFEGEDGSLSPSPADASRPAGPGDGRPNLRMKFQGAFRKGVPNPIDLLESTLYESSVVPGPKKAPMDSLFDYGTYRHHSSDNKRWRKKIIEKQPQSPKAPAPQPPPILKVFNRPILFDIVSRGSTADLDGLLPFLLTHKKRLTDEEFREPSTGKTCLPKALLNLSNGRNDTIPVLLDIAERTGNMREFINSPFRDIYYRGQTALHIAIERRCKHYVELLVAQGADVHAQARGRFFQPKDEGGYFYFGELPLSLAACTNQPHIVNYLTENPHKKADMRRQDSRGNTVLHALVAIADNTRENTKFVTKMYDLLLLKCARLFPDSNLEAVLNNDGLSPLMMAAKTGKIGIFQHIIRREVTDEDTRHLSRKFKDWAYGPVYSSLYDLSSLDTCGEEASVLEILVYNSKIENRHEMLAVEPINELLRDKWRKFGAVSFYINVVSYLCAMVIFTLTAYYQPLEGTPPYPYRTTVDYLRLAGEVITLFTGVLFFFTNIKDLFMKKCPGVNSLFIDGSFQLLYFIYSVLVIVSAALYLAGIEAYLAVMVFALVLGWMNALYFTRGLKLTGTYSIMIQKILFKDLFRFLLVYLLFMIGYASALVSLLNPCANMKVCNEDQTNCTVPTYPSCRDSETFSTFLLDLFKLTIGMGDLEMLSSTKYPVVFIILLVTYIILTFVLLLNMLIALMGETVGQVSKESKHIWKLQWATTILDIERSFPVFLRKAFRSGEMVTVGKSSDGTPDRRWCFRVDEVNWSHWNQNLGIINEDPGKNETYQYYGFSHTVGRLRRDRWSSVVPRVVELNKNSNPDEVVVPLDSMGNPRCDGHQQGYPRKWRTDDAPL

Series [2] relates to Rattus norvegicus. Description: In vivo antagonist activity at TRPV4 in iv dosed Sprague-Dawley rat assessed as inhibition of GSK1016790A-induced reduction in mean arterial pressure at 0.03 to 0.23 mg/kg, iv dosed via bolus dose followed by iv infusion at 0.6 to 5.1 ug/kg/min for 60 mins. The format is functional, organism-based. An outline of the steps:
(§1)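 Sprague-Dawley rats given an i.v. bolus loading dose, then a 60 min continuous i.v. infusion to reach steady-state plasma exposure. Challenged with GSK1016790A at 10 μg/kg/min by 10 min i.v. infusion. Mean arterial pressure and lung wet weight/body weight ratio recorded. Mean ± SEM; comparisons by ANOVA with Dunnett's or Bonferroni post hoc tests.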

Series [3] in a line: Steady state plasma concentration in Sprague-Dawley rat at 0.08 mg/kg, iv dosed via bolus dose followed by iv infusion at 1.7 ug/kg/min for 60 mins. The class given is ADME, organism-based. The conditions noted are these: in vivo, 1 h.
A short description of series [4]: Clearance in iv dosed Sprague-Dawley rat. The format is ADME, organism-based. The conditions noted are these: in vivo. Put shortly:
(§2)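 Male Sprague-Dawley rats with femoral vein, femoral artery and gastric catheters; noncrossover design, 2 rats per route; cassette dosing of up to five compounds. i.v. target 1 mg/kg in 5% DMSO/20% Cavitron (pH 4), infused over 30 min. Oral gastric bolus target 2 mg/kg in 5% DMSO/6% Cavitron (pH 4). Plasma sampled to 24 h and measured by HPLC−MS/MS. Noncompartmental analysis; F from dose-normalized AUC(0−∞) relative to mean i.v. AUC.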

Series [5] has as its system Rattus norvegicus. Description: In vivo antagonist activity at TRPV4 in iv dosed Sprague-Dawley rat assessed as inhibition of GSK1016790A-induced increase in lung wet weight by measuring lung weight/body weight ratio in at 0.03 to 0.23 mg/kg, iv dosed via bolus dose followed by iv infusion at 0.6 to 5.1 ug/kg/min for 60 mins. The class given is functional, organism-based. Put shortly:
as §1

Series [6] can be described thus: Oral bioavailability in Sprague-Dawley rat. Particulars: in vivo. The class given is ADME, organism-based. Put shortly: as §2
Series [7] concerns Rattus norvegicus. The series is described as follows: In vivo antagonist activity at TRPV4 in iv dosed Sprague-Dawley rat assessed as inhibition of GSK1016790A-induced increase in lung wet weight by measuring lung weight/body weight ratio in at 0.23 mg/kg, iv dosed via bolus dose followed by iv infusion at 5.1 ug/kg/min for 60 mins. The class given is functional. An outline of the steps: as §1

For series [8], the species on record is Rattus norvegicus. The series is described as follows: Unbound clearance in Sprague-Dawley rat. The class given is ADME, organism-based. The conditions noted are these: in vivo.
Series [9] can be described thus: Fraction unbound in Sprague-Dawley rat plasma. The format is ADME, cell-free.
Series [10] can be described thus: Aqueous solubility of the compound. The format is physicochemical. The conditions noted are these: buffer.
Series [11] in a line: Lipophilicity, log D of the compound by chromatography. The format is physicochemical.
Series [12] in a line: Steady state plasma concentration in Sprague-Dawley rat at 0.23 mg/kg, iv dosed via bolus dose followed by iv infusion at 5.1 ug/kg/min for 60 mins. The format is ADME, organism-based. The conditions noted are these: in vivo, 1 h.
The nature of series [13]: Steady state plasma concentration in Sprague-Dawley rat at 0.03 mg/kg, iv dosed via bolus dose followed by iv infusion at 0.6 ug/kg/min for 60 mins. The class given is ADME, organism-based. Particulars: in vivo, 1 h.
Series [14] concerns Rattus norvegicus. The series is described as follows: In vivo antagonist activity at TRPV4 in iv dosed Sprague-Dawley rat assessed as inhibition of GSK1016790A-induced reduction in mean arterial pressure at 0.23 mg/kg, iv dosed via bolus dose followed by iv infusion at 5.1 ug/kg/min for 60 mins. The class given is functional. An outline of the steps:
as §1

Series [15] can be described thus: MRT in iv dosed Sprague-Dawley rat. Particulars: in vivo. The format is ADME, organism-based. An outline of the steps:
as §2

With `N#Cc1ccc(OCC2(O)CCN(S(=O)(=O)c3ccc(Cl)cc3Cl)C2)cc1F` (racemic), the IC50 in series [1] was determined as 150 nM.
Take `N#Cc1ccc(O[C@H]2CN(S(=O)(=O)c3ccc(Cl)cc3Cl)C[C@@H]2CO)cc1F` (racemic): the IC50 in series [1] was determined as 200 nM.
`N#Cc1ccc(O[C@H]2CN(S(=O)(=O)c3ccc(C(F)(F)F)cc3C#N)C[C@@]2(O)CO)cc1F`: the inhibition entry in the series on Rattus norvegicus [2] and with Rattus norvegicus [5] was “Dose-dependent effect” each time. Also, the Cpss was 40 nM in [3], 90 nM in series [12] and 30 nM in series [13]. Moreover, in series [4], the clearance stood at 82 mL/min/kg. In addition, in series [6], the bioavailability stood at 72%. Besides, the “inhibition (INH)” value with Rattus norvegicus [7] and in the series on Rattus norvegicus [14] was 100% each time. This compound also registered a CL free in the series filed under Rattus norvegicus [8] of 1400 mL/min/kg. For the same compound, the fraction unbound in series [9] was found to be 0.049. The compound also returned a solubility in [10] of 90 µM (≈ 43.7 µg/mL). For the same compound, the IC50 in series [1] came to 1 nM. Also, the chromatographic logD in series [11] was found to be 4.6. Also, the MRT in [15] turned out to be 0.8 h.
Turning to `N#Cc1ccc(O[C@H]2CN(S(=O)(=O)c3ccc(Cl)cc3Cl)C[C@H]2CO)cc1F` (racemic), the IC50 in [1] is 50 nM.
Still for that read-out and setting: the value for `N#Cc1ccc(OC2CCN(S(=O)(=O)c3ccc(Cl)cc3Cl)C2)cc1F` (racemic) was 320 nM; that for `N#Cc1ccc(OC[C@H]2CN(S(=O)(=O)c3ccc(Cl)cc3Cl)C[C@H]2O)cc1F` (racemic) was 1500 nM; that for `N#Cc1ccc(OCC2CCN(S(=O)(=O)c3ccc(Cl)cc3Cl)CC2)cc1F` was 6300 nM.
The compound `N#Cc1ccc(OCC2(O)CCN(S(=O)(=O)c3ccc(Cl)cc3Cl)CC2)cc1F` came in with a clearance in series [4] of 19 mL/min/kg. In addition, in [6], the bioavailability came to 56%. This compound came in with a CL free in the series listed under Rattus norvegicus [8] of 1461 mL/min/kg. In addition, in series [9], the fraction unbound was determined as 0.013. In series [10], this compound showed a solubility of 7.5 µM (≈ 3.44 µg/mL). For the same compound, the IC50 in series [1] was 130 nM. The chromatographic logD in series [11] was 6.3. This compound gave an MRT in [15] of 1.5 h.
`N#Cc1ccc(OCC2(O)CN(S(=O)(=O)c3ccc(Cl)cc3Cl)C2)cc1F`: the IC50 in [1] was 50 nM.
Same read-out and setting: the value for `N#Cc1ccc(O[C@H]2CN(S(=O)(=O)c3ccc(Cl)cc3Cl)C[C@]2(O)CO)cc1F` (racemic) was 100 nM; that for `N#Cc1ccc(OC[C@@]2(O)CN(S(=O)(=O)c3ccc(Cl)cc3Cl)C[C@@H]2O)cc1F` (racemic) was 150 nM.
Still for that read-out and setting: the same measure for `N#Cc1ccc(O[C@H]2CN(S(=O)(=O)c3ccc(Cl)cc3Cl)C[C@@]2(O)CO)cc1F` (racemic): 4 nM; for `N#Cc1ccc(O[C@H]2CN(S(=O)(=O)c3ccc(Cl)cc3Cl)C[C@@H]2O)cc1F` (racemic): 40 nM; for `N#Cc1ccc(O[C@H]2CN(S(=O)(=O)c3ccc(Cl)cc3Cl)C[C@H]2O)cc1F` (racemic): 100 nM.
Same read-out and setting: the value for `N#Cc1ccc(OC[C@@H]2CN(S(=O)(=O)c3ccc(Cl)cc3Cl)C[C@H]2O)cc1F` (racemic) was 1000 nM.

In general, IC50 refers to the concentration at which inhibition is half-maximal. As usually defined, the clearance is a measure of how efficiently the substance is removed, as volume per time. A lower clearance goes with a low capacity for elimination. In general, bioavailability refers to dose-corrected exposure relative to a reference, in per cent. Lower therefore signals poor availability. One may read the fraction unbound as the share of the substance not bound to proteins or other matrix. The low end stands for extensive binding, the high end for weak binding. For orientation: solubility means how much of the substance goes into solution per volume. The low end stands for a poorly soluble substance, the high end for a readily soluble substance. As usually defined, the chromatographic logD is lipophilicity estimated from chromatographic retention. Low readings indicate a more hydrophilic compound, high ones a more lipophilic compound. By MRT is commonly meant a mean duration of stay, worked out from the concentration-time curve.
